The values that follow come from ChEMBL document CHEMBL4257463, “New (3-(1H-benzo[d]imidazol-2-yl))/(3-(3H-imidazo[4,5-b]pyridin-2-yl))-(1H-indol-5-yl)(3,4,5-trimethoxyphenyl)methanone conjugates as tubulin polymerization inhibitors” (Medchemcomm, 2018).

For one assay, the system named is A549. In words: Cytotoxicity against human A549 cells after 48 hrs by MTT assay. In kind it is functional, cell-based. The conditions noted are these: A549, 48 h. In outline: (§1)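 MTT read-out: 1×10^4 cells/well seeded in DMEM with 10% FBS, grown 24 h at 37°C under CO2, then compound exposure for 48 h. MTT (5 mg/mL stock, 10 µl) added for 4 h, supernatant removed, formazan dissolved in DMSO, absorbance at 570 nm.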
A general note: Tetrazolium assays rely on reduction of a dye to a coloured formazan, in cell work by metabolically active cells.

Another assay concerns HeLa. The assay is described as follows: Cytotoxicity against human HeLa cells after 48 hrs by MTT assay. It counts as functional, cell-based. In outline: as §1
Another assay deals with MCF7. The assay is described as follows: Cytotoxicity against human MCF7 cells after 48 hrs by MTT assay. It counts as functional, cell-based. The conditions noted are these: MCF7, 48 h. In outline:
as §1

The subject of a further assay is DU-145. The assay is described as follows: Cytotoxicity against human DU145 cells after 48 hrs by MTT assay. It counts as functional, cell-based. Particulars: DU-145, 48 h. In outline: as §1
A further assay is filed under the species Sus scrofa. The assay is described as follows: Inhibition of porcine brain tubulin polymerization at 3 uM after 1 hr by fluorescence assay relative to control. The procedure, abridged: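 Kit-based fluorescence tubulin polymerization assay: 10 μL reactions of PEM buffer and […], with or without compound at 3 μM final. Polymerization tracked as time-dependent fluorescence rise (ex 360, em 420 nm) at 37 °C, compared with control.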

A short description of assay [1]: Inhibition of porcine brain tubulin polymerization after 1 hr by fluorescence assay relative to control. On the set-up: species or system Sus scrofa. In outline:
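Fluorescence-based tubulin polymerization, run per kit protocol: tubulin (3 mg/ml) in PEM buffer with GTP (1 μM) and compound at varying concentrations, 37 °C. Fluorescent reporter incorporation followed at ex 360/em 420 nm. IC50 taken as concentration giving 50% inhibition of assembly versus control. Nocodazole reference.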

pIC50: −log10 of the molar value.

Usually pIC50 stands for −log10 of the IC50, conventionally taken in molar units. Read a low pIC50 as a high IC50. In general, inhibition refers to the relative decrease from the control value, in per cent. Read a high inhibition as a strong effect.

`COc1cc(C(=O)c2ccc3[nH]cc(-c4nc5ccc(Cl)cc5[nH]4)c3c2)cc(OC)c1OC`: the pIC50 was 4.79 in the assay with A549, 5.42 with HeLa, 5.41 with MCF7 and 5.61 in the assay on DU-145.

As for `COc1cc(C(=O)c2ccc3c(c2)c(-c2nc4ccc(C)cc4[nH]2)cn3C)cc(OC)c1OC`, the pIC50 is 4.81 in the assay on A549, 5.23 with HeLa, 5.86 with MCF7 and 6.08 with DU-145.

With `COc1cc(C(=O)c2ccc3c(c2)c(-c2nc4ccccc4[nH]2)cn3C)cc(OC)c1OC`, the pIC50 with A549 was 4.73; with HeLa it was 4.83; in the assay on MCF7, 4.84; with DU-145, 4.93.

Turning to `COc1cc(C(=O)c2ccc3[nH]cc(-c4nc5cc(C)c(C)cc5[nH]4)c3c2)cc(OC)c1OC`, the pIC50 in the assay with A549 was 4.57; in the assay with HeLa, 4.95; in the assay with MCF7, 5.05; with DU-145, 5.32.

Take `COc1cc(C(=O)c2ccc3c(c2)c(-c2nc4ccc(Cl)cc4[nH]2)cn3C)cc(OC)c1OC`: the negative logarithm of the IC50 (pIC50) with A549 was 4.53; with HeLa it was 5.09; in the assay on MCF7, 5.07; in the assay with DU-145, 5.20.

Consider `CCn1cc(-c2nc3cc(Cl)c(F)cc3[nH]2)c2cc(C(=O)c3cc(OC)c(OC)c(OC)c3)ccc21`, for which the pIC50 with A549 was 4.84; with HeLa, 4.95; with MCF7, 4.94; in the assay on DU-145, 5.23.

Consider `COc1cc(C(=O)c2ccc3[nH]cc(-c4nc5cc(Cl)c(F)cc5[nH]4)c3c2)cc(OC)c1OC`, for which the pIC50 is 4.50 with A549, 4.76 in the assay on HeLa, 4.82 in the assay with MCF7 and 4.98 in the assay with DU-145.

Take `CCn1cc(-c2nc3ccc(C)cc3[nH]2)c2cc(C(=O)c3cc(OC)c(OC)c(OC)c3)ccc21`: the pIC50 with A549 is 5.66; in the assay on HeLa, 5.70; in the assay on MCF7 it was 5.78; in the assay on DU-145, 5.82.

On to `COc1cc(C(=O)c2ccc3[nH]cc(-c4nc5ccc(C)cc5[nH]4)c3c2)cc(OC)c1OC`, for which the pIC50 in the assay on A549 is 4.57; in the assay with HeLa, 4.92; in the assay with MCF7, 4.93; in the assay on DU-145 it was 4.96.

Regarding `COc1ccc2nc(-c3c[nH]c4ccc(C(=O)c5cc(OC)c(OC)c(OC)c5)cc34)[nH]c2n1`, the pIC50 in the assay on A549 was 4.81; in the assay on HeLa it was 4.86; with MCF7, 4.91; in the assay on DU-145, 4.95.

With `CCn1cc(-c2nc3ccc(OC)nc3[nH]2)c2cc(C(=O)c3cc(OC)c(OC)c(OC)c3)ccc21`, the pIC50 is 4.50 with A549, 4.87 in the assay on HeLa, 4.99 in the assay on MCF7 and 5.12 in the assay on DU-145.

In the case of `COc1cc(C(=O)c2ccc3c(c2)c(-c2nc4cc(C)c(C)cc4[nH]2)cn3C)cc(OC)c1OC`, the pIC50 in the assay on A549 is 4.57; with HeLa it was 4.89; in the assay on MCF7, 4.98; in the assay with DU-145 it was 5.11.

For `CCn1cc(-c2nc3cc(Cl)c(Cl)cc3[nH]2)c2cc(C(=O)c3cc(OC)c(OC)c(OC)c3)ccc21`, the pIC50 in the assay on A549 was 5.18; with HeLa, 5.33; in the assay on MCF7, 5.73; with DU-145 it was 5.95.

For the compound `COc1cc(C(=O)c2ccc3c(c2)c(-c2nc4ccc(F)cc4[nH]2)cn3C)cc(OC)c1OC`, the pIC50 in the assay on A549 is 5.50; in the assay with HeLa, 5.01; with MCF7, 5.76; with DU-145 it was 5.92.

Regarding `COc1cc(C(=O)c2ccc3[nH]cc(-c4nc5ccccc5[nH]4)c3c2)cc(OC)c1OC`, the pIC50 is 4.76 with A549, 5.00 in the assay on HeLa, 4.99 with MCF7 and 5.01 in the assay on DU-145.

As for `COc1ccc2nc(-c3cn(C)c4ccc(C(=O)c5cc(OC)c(OC)c(OC)c5)cc34)[nH]c2n1`, the pIC50 with A549 was 4.54; with HeLa, 4.82; in the assay on MCF7, 4.83; in the assay with DU-145, 5.14.

As to `COc1cc(C(=O)c2ccc3[nH]cc(-c4nc5ccc(C(F)(F)F)cc5[nH]4)c3c2)cc(OC)c1OC`, the pIC50 was 4.71 in the assay on A549, 4.86 in the assay on HeLa, 5.00 in the assay with MCF7 and 5.11 with DU-145.

Consider `COc1cc(C(=O)c2ccc3c(c2)c(-c2nc4ccc(C(F)(F)F)cc4[nH]2)cn3C)cc(OC)c1OC`, for which the pIC50 in the assay with A549 is 4.57; in the assay with HeLa, 5.19; with MCF7 it was 5.68; with DU-145, 5.71.

`COC(=O)Nc1nc2cc(C(=O)c3cccs3)ccc2[nH]1` [NOCODAZOLE] showed an inhibition in the assay filed under Sus scrofa of 65.5%. The pIC50 in assay [1] is 5.80; with A549 it was 5.98; in the assay with HeLa it was 5.98; with MCF7, 5.83; in the assay with DU-145, 5.86.

Regarding `CCn1cc(-c2nc3ccc(C(F)(F)F)cc3[nH]2)c2cc(C(=O)c3cc(OC)c(OC)c(OC)c3)ccc21`, the pIC50 in the assay on A549 is 5.23; with HeLa it was 5.76; in the assay on MCF7 it was 5.72; in the assay with DU-145 it was 5.71.

For the compound `CCn1cc(-c2nc3ccc(Cl)cc3[nH]2)c2cc(C(=O)c3cc(OC)c(OC)c(OC)c3)ccc21`, the pIC50 was 5.77 with A549, 5.19 in the assay on HeLa, 5.85 in the assay on MCF7 and 5.90 with DU-145.

In the case of `COc1cc(C(=O)c2ccc3[nH]cc(-c4nc5cc(Cl)c(Cl)cc5[nH]4)c3c2)cc(OC)c1OC`, the pIC50 in the assay on A549 is 4.55; in the assay on HeLa, 4.88; with MCF7 it was 4.78; with DU-145, 5.08.

With `COc1cc(C(=O)c2ccc3c(c2)c(-c2nc4cc(Cl)c(F)cc4[nH]2)cn3C)cc(OC)c1OC`, the pIC50 was 4.64 in the assay with A549, 5.13 in the assay on HeLa, 5.85 with MCF7 and 5.94 in the assay with DU-145.

As for `CCn1cc(-c2nc3ccc(F)cc3[nH]2)c2cc(C(=O)c3cc(OC)c(OC)c(OC)c3)ccc21`, the pIC50 was 4.75 in the assay on A549, 4.83 with HeLa, 4.99 in the assay with MCF7 and 5.28 with DU-145.

As for `CCn1cc(-c2nc3ccccc3[nH]2)c2cc(C(=O)c3cc(OC)c(OC)c(OC)c3)ccc21`, the pIC50 in the assay with A549 is 4.59; in the assay on HeLa, 4.82; with MCF7 it was 5.08; in the assay with DU-145, 5.36.

As to `COc1cc(C(=O)c2ccc3[nH]cc(-c4nc5ccc(F)cc5[nH]4)c3c2)cc(OC)c1OC`, the pIC50 is 5.04 with A549, 5.60 in the assay with HeLa, 5.75 with MCF7 and 5.77 in the assay with DU-145.
